We go through two molecules from the M2OR odorant receptor database.

Holding throughout (conditions): stereoisomer not certain
Assay [1] concerns the target T1, UniProt E9PVX1.
T1 sequence (whole entry): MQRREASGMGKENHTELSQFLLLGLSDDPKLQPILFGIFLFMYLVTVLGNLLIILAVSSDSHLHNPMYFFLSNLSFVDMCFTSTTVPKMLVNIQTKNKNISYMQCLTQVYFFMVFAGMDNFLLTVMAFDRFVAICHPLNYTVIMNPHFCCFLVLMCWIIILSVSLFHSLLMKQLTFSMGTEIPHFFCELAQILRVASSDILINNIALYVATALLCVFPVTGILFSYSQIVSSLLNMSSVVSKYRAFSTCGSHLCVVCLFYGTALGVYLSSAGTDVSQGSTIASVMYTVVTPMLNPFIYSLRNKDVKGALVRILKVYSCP
The procedure, abridged: (§1)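 Transient luciferase assays in mammalian cell lines were common, though methods varied by source. The values come from published papers and their supplementary material, with extra details from the original authors when needed. Responsive refers to a measured signal the original authors judged statistically different from baseline, and non-responsive (inactive) to the remainder.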

Assay [2] deals with T2, UniProt E9PZ66.
T2 sequence (whole entry): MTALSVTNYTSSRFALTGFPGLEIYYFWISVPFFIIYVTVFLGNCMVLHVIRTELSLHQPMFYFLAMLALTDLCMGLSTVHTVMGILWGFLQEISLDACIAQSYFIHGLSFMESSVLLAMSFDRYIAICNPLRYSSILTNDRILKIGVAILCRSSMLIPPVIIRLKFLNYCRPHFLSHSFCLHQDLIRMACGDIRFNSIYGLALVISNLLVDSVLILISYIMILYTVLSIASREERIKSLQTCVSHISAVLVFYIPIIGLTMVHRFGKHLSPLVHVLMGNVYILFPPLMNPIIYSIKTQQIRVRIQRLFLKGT
The procedure, abridged: as §1

The target in assay [3] is T3, UniProt E9Q4X7.
T3 sequence (whole entry): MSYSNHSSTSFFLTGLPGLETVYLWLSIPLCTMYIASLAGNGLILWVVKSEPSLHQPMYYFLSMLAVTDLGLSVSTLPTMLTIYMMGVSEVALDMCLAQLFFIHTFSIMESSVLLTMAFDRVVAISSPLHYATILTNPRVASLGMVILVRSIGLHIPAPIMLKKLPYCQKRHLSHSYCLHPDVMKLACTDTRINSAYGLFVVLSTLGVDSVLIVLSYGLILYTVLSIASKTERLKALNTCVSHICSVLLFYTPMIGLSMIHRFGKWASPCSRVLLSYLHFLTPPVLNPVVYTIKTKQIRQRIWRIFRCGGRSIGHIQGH
The procedure, abridged:
as §1

Assay [4] addresses T4, UniProt E9Q546.
T4 sequence (whole entry): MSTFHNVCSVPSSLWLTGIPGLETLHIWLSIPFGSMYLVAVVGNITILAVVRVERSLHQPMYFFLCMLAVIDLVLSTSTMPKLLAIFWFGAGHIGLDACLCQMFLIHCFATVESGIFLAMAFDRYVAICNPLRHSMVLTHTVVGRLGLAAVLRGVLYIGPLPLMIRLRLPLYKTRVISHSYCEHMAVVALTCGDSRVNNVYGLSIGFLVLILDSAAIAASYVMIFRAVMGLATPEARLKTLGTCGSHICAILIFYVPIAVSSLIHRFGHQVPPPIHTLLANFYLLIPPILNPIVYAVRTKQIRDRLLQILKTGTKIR
The procedure, abridged:
as §1

Assay [5] addresses T5, UniProt E9Q6Z7.
T5 sequence (whole entry): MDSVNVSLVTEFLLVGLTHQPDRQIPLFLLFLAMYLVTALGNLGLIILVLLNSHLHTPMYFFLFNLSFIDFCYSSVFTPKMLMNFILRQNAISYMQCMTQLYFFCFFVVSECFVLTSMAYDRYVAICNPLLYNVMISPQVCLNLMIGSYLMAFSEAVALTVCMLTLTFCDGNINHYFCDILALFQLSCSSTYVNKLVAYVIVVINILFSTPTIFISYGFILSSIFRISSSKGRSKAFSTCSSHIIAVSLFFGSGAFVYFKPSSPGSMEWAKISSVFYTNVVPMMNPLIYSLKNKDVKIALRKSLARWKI
In short, it runs like this:
as §1

Assay [6] addresses T6, UniProt L7MU75.
T6 sequence (whole entry): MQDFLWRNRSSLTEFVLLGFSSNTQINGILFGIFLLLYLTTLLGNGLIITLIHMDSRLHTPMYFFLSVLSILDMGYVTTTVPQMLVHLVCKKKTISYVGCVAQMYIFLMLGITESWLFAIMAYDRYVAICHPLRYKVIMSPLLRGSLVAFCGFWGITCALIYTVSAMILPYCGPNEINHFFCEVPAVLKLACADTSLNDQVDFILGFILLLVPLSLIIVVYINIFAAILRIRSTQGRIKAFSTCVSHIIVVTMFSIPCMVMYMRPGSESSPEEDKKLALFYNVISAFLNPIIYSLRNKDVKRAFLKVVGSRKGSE
The procedure, abridged:
as §1

The target of assay [7] is T7, UniProt L7N210.
T7 sequence (whole entry): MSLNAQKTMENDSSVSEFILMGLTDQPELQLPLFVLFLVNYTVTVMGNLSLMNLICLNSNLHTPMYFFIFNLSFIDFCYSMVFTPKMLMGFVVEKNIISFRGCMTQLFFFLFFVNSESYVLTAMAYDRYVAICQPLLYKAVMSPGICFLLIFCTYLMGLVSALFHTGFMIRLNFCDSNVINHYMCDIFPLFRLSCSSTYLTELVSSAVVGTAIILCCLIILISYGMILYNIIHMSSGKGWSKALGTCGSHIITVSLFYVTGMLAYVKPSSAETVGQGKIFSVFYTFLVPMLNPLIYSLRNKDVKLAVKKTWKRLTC
The procedure, abridged:
as §1

In assay [8] the target is T8, UniProt Q3KPB0.
T8 sequence (whole entry): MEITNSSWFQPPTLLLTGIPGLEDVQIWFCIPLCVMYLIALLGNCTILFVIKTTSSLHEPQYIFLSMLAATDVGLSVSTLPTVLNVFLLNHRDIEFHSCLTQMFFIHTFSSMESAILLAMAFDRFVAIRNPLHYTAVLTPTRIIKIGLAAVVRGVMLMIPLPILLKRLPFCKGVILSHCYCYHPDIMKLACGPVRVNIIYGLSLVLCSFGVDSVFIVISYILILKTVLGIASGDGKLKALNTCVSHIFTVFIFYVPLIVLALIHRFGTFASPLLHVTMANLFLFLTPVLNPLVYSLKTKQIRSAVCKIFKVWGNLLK
The procedure, abridged:
as §1

The target of assay [9] is T9, UniProt Q3U0P3.
T9 sequence (whole entry): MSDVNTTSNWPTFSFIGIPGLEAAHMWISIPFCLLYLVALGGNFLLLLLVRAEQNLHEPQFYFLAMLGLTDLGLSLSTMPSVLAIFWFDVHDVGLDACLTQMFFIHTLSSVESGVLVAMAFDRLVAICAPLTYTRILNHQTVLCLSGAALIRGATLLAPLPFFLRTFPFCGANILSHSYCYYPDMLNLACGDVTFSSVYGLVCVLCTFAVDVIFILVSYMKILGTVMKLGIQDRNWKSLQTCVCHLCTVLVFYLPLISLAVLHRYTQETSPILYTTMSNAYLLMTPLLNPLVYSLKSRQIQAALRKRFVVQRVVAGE
In short, it runs like this:
as §1

The target of assay [10] is T10, UniProt Q7TQU8.
T10 sequence (whole entry): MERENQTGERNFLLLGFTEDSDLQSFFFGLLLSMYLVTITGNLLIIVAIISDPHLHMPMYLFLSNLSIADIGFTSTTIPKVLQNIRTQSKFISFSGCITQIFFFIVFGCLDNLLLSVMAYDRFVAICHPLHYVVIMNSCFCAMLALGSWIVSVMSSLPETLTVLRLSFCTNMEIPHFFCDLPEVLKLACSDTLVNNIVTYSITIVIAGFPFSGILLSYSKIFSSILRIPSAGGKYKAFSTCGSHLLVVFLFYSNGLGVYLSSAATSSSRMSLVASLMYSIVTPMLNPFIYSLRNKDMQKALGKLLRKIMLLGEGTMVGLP
In short, it runs like this: as §1

The target in assay [11] is T11, UniProt Q7TR79.
T11 sequence (whole entry): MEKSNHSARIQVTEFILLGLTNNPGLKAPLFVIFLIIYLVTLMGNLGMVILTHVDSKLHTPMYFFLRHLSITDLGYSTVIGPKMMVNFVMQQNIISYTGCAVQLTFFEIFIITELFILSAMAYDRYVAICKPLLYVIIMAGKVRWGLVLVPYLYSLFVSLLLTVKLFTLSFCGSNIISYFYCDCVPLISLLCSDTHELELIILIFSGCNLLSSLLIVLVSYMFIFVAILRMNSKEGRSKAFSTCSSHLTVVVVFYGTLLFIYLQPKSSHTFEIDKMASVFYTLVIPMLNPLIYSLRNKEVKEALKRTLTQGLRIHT
In short, it runs like this:
as §1
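Note: active if original authors judged signal statistically different from baseline.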

Take `C=C(C)C1CC=C(C=O)CC1` (configuration not stated): the “odorant receptor agonist call” value in assay [1], in assay [2], in assay [3], in assay [4], in assay [5] and in assay [6] was “inactive” in each case. Further, the “odorant receptor agonist call” value in [8], in [9], in assay [10] and in assay [11] was “inactive” in each case. The “odorant receptor agonist call” value in assay [7] was “active”.
Turning to `CC(C=O)Cc1ccc2c(c1)OCO2` (configuration not stated), the “odorant receptor agonist call” value in [1], in assay [2], in assay [3], in assay [4], in [5] and in assay [6] was “inactive” in each case. Also, the “odorant receptor agonist call” value in [8], in assay [9], in [10] and in [11] was “inactive” throughout. For the same molecule, the “odorant receptor agonist call” value in assay [7] is “active”.
